In ChEMBL document CHEMBL5653631, “A Potent and Selective ULK1 Inhibitor Suppresses Autophagy and Sensitizes Cancer Cells to Nutrient Stress” (iScience, 2018):
One block for each compound: values may come before it.

Experiments:
[1] = target: T1, Serine/threonine-protein kinase BRSK2 (Homo sapiens) (UniProt Q8IWQ3); test: Inhibition of human recombinant BRSK2 at 500 nM in presence of ATP by radiometric assay relative to control
T1 sequence (whole entry): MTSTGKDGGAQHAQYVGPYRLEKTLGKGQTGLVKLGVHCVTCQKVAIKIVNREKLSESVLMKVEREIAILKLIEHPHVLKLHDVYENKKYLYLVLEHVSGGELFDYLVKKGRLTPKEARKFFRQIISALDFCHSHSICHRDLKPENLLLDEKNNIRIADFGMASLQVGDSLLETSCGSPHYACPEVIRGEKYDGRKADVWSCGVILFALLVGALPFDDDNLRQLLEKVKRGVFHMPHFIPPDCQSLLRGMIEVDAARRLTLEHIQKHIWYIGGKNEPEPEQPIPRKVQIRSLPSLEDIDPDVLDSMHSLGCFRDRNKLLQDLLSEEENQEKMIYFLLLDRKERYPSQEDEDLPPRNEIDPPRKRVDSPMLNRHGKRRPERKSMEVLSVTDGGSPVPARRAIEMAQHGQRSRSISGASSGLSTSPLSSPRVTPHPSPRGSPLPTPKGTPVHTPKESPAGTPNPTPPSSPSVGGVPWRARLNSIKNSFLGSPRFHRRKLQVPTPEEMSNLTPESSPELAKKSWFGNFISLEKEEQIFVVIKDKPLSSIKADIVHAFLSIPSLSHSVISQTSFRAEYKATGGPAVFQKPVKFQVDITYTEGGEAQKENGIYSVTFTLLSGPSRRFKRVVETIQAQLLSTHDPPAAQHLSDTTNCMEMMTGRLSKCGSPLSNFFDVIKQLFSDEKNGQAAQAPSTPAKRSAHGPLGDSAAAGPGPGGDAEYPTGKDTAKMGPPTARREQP
Summary of the method: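 Recombinant human kinase panel (327 kinases) run as radiometric activity assays, each kinase in duplicate at one compound concentration. Activity remaining expressed relative to vehicle control; percent inhibition taken as 100% minus % activity remaining.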

[2] = target: Calcium/calmodulin-dependent protein kinase type II subunit delta (Homo sapiens) (UniProt Q13557); test: Inhibition of human recombinant CaMK2d at 500 nM related to control ULK1
[3] = target: Dual specificity mitogen-activated protein kinase kinase 1 (Homo sapiens) (UniProt Q02750); test: Inhibition of human recombinant MAP2K1 at 15 nM in presence of ATP by radiometric assay relative to control
[4] = target: T2, Mitogen-activated protein kinase kinase kinase 3 (Homo sapiens) (UniProt Q99759); test: Inhibition of human recombinant MAP3K3 at 15 nM in presence of ATP by radiometric assay relative to control
T2 sequence (whole entry): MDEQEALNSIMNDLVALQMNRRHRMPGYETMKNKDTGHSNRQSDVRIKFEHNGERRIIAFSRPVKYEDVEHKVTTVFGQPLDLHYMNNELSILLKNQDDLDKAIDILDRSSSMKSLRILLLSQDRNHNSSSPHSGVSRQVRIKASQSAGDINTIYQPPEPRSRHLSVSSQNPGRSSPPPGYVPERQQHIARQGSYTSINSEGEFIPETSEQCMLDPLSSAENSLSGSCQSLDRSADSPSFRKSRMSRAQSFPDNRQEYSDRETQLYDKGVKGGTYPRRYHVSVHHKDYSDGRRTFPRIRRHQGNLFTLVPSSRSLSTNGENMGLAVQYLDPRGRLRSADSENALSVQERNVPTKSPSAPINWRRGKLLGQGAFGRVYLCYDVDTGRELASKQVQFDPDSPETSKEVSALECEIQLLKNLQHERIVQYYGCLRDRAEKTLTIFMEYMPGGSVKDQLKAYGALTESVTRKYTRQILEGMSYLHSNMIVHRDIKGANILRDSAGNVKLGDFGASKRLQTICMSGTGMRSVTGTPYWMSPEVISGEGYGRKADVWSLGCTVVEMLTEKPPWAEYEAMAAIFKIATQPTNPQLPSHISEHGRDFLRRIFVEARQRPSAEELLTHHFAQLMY

[5] = target: Wee1-like protein kinase (Homo sapiens) (UniProt P30291); test: Inhibition of human recombinant Wee1 at 15 nM in presence of ATP by radiometric assay relative to control
[6] = target: Tyrosine-protein kinase Lyn (Homo sapiens) (UniProt P07948); test: Inhibition of human recombinant LYN at 15 nM related to control ULK1
[7] = target: Ribosomal protein S6 kinase alpha-1 (Homo sapiens) (UniProt Q15418); test: Inhibition of human recombinant RSK1 at 15 nM related to control ULK1
[8] = target: Receptor-interacting serine/threonine-protein kinase 2 (Homo sapiens) (UniProt O43353); test: Inhibition of human recombinant RIPK2 at 40 nM in presence of ATP by radiometric assay relative to control
[9] = target: T3, Serine/threonine-protein kinase TAO1 (Homo sapiens) (UniProt Q7L7X3); test: Inhibition of human recombinant TAO1 at 40 nM related to control ULK1
T3 sequence (whole entry): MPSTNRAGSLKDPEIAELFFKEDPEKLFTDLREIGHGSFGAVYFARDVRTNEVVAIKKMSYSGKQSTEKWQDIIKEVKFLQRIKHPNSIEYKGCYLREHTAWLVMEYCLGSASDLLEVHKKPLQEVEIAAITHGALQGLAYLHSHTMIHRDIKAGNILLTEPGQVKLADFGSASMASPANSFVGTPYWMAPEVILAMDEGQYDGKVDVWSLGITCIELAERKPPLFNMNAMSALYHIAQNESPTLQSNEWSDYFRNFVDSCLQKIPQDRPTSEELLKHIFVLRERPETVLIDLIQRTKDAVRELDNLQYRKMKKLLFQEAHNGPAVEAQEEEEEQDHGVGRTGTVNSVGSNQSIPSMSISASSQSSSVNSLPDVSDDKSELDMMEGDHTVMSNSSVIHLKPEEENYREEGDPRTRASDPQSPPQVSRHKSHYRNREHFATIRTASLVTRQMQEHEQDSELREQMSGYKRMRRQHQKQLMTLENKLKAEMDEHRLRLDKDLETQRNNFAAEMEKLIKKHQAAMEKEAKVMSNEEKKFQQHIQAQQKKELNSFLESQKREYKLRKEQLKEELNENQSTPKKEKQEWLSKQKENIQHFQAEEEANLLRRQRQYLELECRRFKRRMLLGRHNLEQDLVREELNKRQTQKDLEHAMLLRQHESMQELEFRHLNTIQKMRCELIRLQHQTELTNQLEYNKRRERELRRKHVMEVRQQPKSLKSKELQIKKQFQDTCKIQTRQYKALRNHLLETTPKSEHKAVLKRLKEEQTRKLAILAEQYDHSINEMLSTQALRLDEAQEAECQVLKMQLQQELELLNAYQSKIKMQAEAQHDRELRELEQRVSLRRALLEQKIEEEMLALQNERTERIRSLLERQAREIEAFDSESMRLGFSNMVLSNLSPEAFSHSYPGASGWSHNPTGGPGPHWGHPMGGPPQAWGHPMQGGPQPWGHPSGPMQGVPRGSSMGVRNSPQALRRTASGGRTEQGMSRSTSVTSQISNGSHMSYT

Chain of Receptor-interacting serine/threonine-protein kinase 2 (Homo sapiens) (O43353 whole entry): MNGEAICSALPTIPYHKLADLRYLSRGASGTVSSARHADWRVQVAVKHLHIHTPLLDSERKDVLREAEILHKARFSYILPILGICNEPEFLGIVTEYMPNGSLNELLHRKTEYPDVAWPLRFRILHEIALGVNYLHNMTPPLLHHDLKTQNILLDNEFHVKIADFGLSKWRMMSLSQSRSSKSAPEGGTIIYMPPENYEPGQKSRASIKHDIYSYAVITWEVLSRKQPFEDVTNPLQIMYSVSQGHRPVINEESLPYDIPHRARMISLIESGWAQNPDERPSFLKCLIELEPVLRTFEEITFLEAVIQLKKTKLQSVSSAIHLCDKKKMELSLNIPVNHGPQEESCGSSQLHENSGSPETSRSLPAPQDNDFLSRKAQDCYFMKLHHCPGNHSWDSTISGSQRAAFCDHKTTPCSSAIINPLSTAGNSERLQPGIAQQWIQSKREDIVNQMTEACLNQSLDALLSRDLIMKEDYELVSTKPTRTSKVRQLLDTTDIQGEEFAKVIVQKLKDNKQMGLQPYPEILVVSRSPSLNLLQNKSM
Chain of Tyrosine-protein kinase Lyn (Homo sapiens) (P07948 2-512 limits assumed): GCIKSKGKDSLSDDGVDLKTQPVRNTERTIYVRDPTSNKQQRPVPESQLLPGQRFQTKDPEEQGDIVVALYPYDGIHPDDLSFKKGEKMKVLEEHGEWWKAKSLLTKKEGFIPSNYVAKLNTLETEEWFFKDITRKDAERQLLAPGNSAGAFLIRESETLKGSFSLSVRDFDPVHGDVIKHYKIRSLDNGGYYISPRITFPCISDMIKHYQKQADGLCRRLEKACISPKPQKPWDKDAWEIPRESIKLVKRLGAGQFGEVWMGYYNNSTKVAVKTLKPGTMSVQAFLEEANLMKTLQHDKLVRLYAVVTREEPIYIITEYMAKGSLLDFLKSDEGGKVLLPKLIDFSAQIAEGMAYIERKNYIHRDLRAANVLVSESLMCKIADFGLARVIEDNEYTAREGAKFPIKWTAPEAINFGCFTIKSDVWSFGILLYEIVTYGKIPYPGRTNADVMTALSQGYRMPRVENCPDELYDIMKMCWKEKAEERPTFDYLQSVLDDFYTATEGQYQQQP
Chain of Wee1-like protein kinase (Homo sapiens) (P30291 whole entry, looked up): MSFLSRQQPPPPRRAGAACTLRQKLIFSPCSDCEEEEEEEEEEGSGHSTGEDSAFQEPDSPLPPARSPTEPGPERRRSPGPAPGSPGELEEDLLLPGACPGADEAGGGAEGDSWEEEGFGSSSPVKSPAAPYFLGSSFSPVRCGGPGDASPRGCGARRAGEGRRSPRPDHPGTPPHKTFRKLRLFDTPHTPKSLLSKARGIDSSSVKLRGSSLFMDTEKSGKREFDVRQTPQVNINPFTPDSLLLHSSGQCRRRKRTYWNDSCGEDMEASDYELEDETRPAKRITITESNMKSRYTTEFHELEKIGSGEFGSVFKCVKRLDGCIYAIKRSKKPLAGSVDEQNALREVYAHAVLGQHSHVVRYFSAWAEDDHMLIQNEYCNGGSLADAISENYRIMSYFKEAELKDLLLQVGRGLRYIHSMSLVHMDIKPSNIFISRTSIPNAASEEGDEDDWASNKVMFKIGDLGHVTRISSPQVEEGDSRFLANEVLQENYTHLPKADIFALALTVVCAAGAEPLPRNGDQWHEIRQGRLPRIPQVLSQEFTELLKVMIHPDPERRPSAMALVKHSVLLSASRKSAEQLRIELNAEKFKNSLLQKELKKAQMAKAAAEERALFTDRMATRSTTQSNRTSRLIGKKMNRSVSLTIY
Chain of Ribosomal protein S6 kinase alpha-1 (Homo sapiens) (Q15418 whole entry): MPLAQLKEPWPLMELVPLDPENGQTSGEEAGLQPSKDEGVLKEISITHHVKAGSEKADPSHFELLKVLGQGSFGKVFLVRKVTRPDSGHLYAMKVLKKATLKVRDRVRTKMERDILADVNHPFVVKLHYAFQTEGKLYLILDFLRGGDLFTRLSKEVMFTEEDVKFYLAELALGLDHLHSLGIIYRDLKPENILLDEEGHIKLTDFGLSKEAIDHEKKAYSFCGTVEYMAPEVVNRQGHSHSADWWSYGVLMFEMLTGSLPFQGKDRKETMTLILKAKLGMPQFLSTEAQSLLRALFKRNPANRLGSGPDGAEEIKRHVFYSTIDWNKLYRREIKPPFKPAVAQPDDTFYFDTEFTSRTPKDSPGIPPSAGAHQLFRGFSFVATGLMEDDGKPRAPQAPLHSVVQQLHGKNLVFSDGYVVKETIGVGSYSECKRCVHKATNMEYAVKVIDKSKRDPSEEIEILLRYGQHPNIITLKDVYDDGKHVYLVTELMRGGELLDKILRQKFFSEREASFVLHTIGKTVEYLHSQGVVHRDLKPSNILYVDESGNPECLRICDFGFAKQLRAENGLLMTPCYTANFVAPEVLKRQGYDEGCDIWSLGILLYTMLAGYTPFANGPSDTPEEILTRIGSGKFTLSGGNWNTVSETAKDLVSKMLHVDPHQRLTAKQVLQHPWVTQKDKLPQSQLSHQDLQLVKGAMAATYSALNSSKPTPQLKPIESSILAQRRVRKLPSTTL
Chain of Dual specificity mitogen-activated protein kinase kinase 1 (Homo sapiens) (Q02750 whole entry): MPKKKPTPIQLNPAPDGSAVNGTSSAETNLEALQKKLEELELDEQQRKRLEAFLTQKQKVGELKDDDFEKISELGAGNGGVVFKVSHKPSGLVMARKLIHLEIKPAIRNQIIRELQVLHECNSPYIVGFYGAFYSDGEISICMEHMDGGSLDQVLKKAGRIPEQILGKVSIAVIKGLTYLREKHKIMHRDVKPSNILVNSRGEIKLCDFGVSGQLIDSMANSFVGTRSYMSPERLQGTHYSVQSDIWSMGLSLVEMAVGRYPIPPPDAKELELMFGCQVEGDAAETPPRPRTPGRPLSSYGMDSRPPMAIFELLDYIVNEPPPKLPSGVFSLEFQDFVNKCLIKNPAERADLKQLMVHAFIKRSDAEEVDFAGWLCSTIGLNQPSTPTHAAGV
Chain of Calcium/calmodulin-dependent protein kinase type II subunit delta (Homo sapiens) (Q13557 whole entry): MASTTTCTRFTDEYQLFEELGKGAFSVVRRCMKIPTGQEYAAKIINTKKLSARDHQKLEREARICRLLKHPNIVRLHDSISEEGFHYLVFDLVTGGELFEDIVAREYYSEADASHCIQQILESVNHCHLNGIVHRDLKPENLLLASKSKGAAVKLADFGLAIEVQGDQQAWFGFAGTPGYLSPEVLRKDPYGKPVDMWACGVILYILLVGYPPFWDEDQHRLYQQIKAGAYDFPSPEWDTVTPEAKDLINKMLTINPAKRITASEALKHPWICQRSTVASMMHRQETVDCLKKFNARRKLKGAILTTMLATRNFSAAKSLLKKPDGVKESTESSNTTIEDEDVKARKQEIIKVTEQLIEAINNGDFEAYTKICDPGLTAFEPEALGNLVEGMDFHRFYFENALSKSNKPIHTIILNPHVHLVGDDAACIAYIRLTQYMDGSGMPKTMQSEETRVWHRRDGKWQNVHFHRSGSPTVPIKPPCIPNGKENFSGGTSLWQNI

inhibition [1]: 3%
fold change (FC) [2]: 0.12
Compound: CNC(=O)c1ccccc1Oc1nc(Nc2cc(OC)c(OC)c(OC)c2)ncc1Br

inhibition [3]: 7%
inhibition [4]: 3%
inhibition [5]: 15%
fold change (FC) [6]: 0.22
fold change (FC) [7]: 0.26
Compound: CC(C)[C@H](NC(=O)c1cc(-c2cnn3cc(-c4ccc(OCCN5CCCCC5)cc4)cnc23)cs1)C(F)(F)F

inhibition [8]: 30%
fold change (FC) [9]: 0
Compound: O=C(N[C@@H](C1CC1)C(F)(F)F)c1cc(-c2cnn3cc(-c4ccc(F)cc4)cnc23)cs1
